Active and inactive are the calls of the source. No cut-off for these calls is given here.
How the values were obtained:
[1] = Cytotoxicity against human A549 cells assessed as reduction in cell viability incubated for 24 hrs by Alamar blue assay; assay type: cell-based
In short: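 A549 cytotoxicity by Alamar Blue viability assay; duplicate wells, mean ± SD, one representative experiment (n = 3).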

A549 [2] = experiment: Inhibition of diphtheria induced toxicity in human A549 cells assessed as protection factor at 15 uM incubated for 20 hrs followed by replacement of [14c]-Leucine containing medium and measured after 4 hrs by liquid scintillation analysis relative to untreated control; assay type: functional
In short: (§1)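 A549 cells were incubated with Baf A1 (0.15 nM), DABMA (15 μM), both, or DMSO vehicle before DT was added, with the compounds kept present throughout. Toxin protection was read as protein synthesis and expressed as protection factor.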

A549 [3] = experiment: Inhibition of colony formation in human A549 cells assessed as reduction in colony forming unit at 30 to 60 uM incubated for 16 hrs followed by fresh medium supplementation and measured after 7 days by crystal violet-staining based assay; assay type: cell-based; conditions: a549, 16 h
In short: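 Colony-forming assay of A549 cells with compound at 30 or 60 μM, DMSO vehicle, and paclitaxel (5 μM) as positive control; n = 2.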

HUVEC = experiment: Cytoprotection activity in HUVEC assessed as inhibition of diphtheria induced toxicity by measuring protein synthesis at 15 to 60 uM incubated for 20 hrs followed by replacement of [14c]-Leucine containing medium and measured after 4 hrs by liquid scintillation analysis; assay type: functional, cell-based; conditions: Homo sapiens
Vero [4] = experiment: Cytoprotection activity in African green monkey Vero cells assessed as inhibition of diphtheria induced toxicity incubated for 20 hrs followed by replacement of [14c]-Leucine containing medium and measured after 4 hrs by liquid scintillation analysis; assay type: functional, cell-based; conditions: Chlorocebus sabaeus
PC-3 = experiment: Cytoprotection activity in human PC3 cells assessed as inhibition of diphtheria induced toxicity incubated for 20 hrs followed by replacement of [14c]-Leucine containing medium and measured after 4 hrs by liquid scintillation analysis; assay type: functional, cell-based
A-431 = experiment: Cytoprotection activity in human A431 cells assessed as inhibition of diphtheria induced toxicity incubated for 20 hrs followed by replacement of [14c]-Leucine containing medium and measured after 4 hrs by liquid scintillation analysis; assay type: functional, cell-based
A549 [5] = experiment: Induction of lysosomal activation in human A549 cells at 30 uM incubated for 2 hrs by LysoTracker Red staining based confocal microscopic analysis; assay type: functional, cell-based
In short: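 A549 cells were pretreated 2 h with compound (30 or 60 μM) or DMSO, then stained with LysoTracker Deep Red (50 nM, 30 min) plus Hoechst. Intensity was read from 3 × 3 fields per well (10,000 cells/well) by imaging reader; mean ± SEM, n = 4; confocal images.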

A549 [6] = experiment: Increase in cholesterol accumulation in human A549 cells at 30 uM incubated for 18 hrs by choelesterol-avid filipin-3 staining based confocal microscopic analysis; assay type: functional, cell-based
In short: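 A549 cells were treated 18 h with compound or DMSO, fixed, and stained with Filipin III for cholesterol. Confocal imaging; fluorescence quantified in >30 cells (mean ± SEM), unpaired t test versus DMSO.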

A549 [7] = experiment: Induction of lysosomal activation in human A549 cells assessed as increase in endosomal volume by measuring Rab7 expression at 30 uM incubated for 6 hrs by immunostaining based confocal microscopic analysis; assay type: functional, cell-based
In short: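 A549 cells were pretreated 6 h with compound or DMSO and immunostained for Rab7, with DAPI nuclei. Confocal imaging; fluorescence quantified in >30 cells (mean ± SEM), unpaired t test versus DMSO.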

Vero [8] = experiment: Inhibition of TcsL-induced cytotoxicity against African green monkey Vero cells assessed as reversal of toxin-induced cell rounding at 30 uM in presence of TcsL after 16 hrs by inverted microscopic analysis; assay type: functional, cell-based; conditions: Chlorocebus sabaeus
In short: (§2)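 Vero cells were given compound (30 μM) or DMSO, then increasing doses of TcdB for 4 h or TcsL for 16 h. Cell rounding was imaged by inverted microscope. Rounded cells were counted and normalised to total Hoechst-counterstained cells (>100 cells per treatment).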

Vero [9] = experiment: Inhibition of TcsL-induced cytotoxicity against African green monkey Vero cells assessed as reversal of toxin-induced cell rounding after 16 hrs by inverted microscopic analysis; assay type: functional, cell-based; conditions: Chlorocebus sabaeus; in short: as §2
L929 = experiment: Cytoprotective activity in Pseudomonas aeruginosa exotoxin-induced toxicity in mouse L929 cells assessed as protection of protein synthesis after 18 hrs followed by replacement of [14c]-Leucine containing medium and measured after 4 hrs by liquid scintillation analysis by liquid scintillation analysis; assay type: functional, cell-based
In short: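 L929 cells were intoxicated with increasing doses of Pseudomonas exotoxin A for 18 h with compound (30 μM) or DMSO present. Protein synthesis was measured; duplicate wells, mean ± SD, one representative experiment (n = 3).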

Lyssavirus rabies = experiment: Antiviral activity against RABV infected in BSR cells preincubated for 4 hrs followed by viral infection and further incubated with compounds for 24 hrs by immunostaining-based assay; assay type: functional, organism-based
In short: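 BSR cells were pretreated 4 h with compound, then infected with RABV (MOI = 14) for 1 h. Cells were washed and kept with compound for 24 h, then fixed and immunostained for the RABV ribonucleocapsid (RNP). Nuclei and RNP images from 15 fields per well (>10,000 cells) were used to calculate percent inhibition.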

Zaire ebolavirus [10] = experiment: Antiviral activity against Zaire EBOV-mayinga expressing GFP infected in human HeLa cells preincubated for 1 hr followed by viral infection after 24 hrs by DAPI-staining based fluorescence assay relative to control; assay type: functional, 1976
[11] = Cytotoxicity against human HeLa cells assessed as reduction in cell viability incubated for 20 hrs by Alamar blue assay; assay type: cell-based
Zaire ebolavirus [12] = experiment: Potency index, ratio of ABMA EC50 to compound EC50 for antiviral activity against Zaire Ebola virus -Mayinga expressing GFP infected in human HeLa cells; assay type: functional, 1976
A549 [13] = experiment: Induction of morphological changes in human A549 cells assessed as change in golgi apparatus at 30 uM incubated for 24 hrs by cyto-painter dye based inverted microscopic method; assay type: functional, cell-based
A549 [14] = experiment: Induction of morphological changes in human A549 cells assessed as change in endoplasmic reticulum at 30 uM incubated for 24 hrs by cyto-painter dye based inverted microscopic method; assay type: functional, cell-based
A549 [15] = experiment: Induction of morphological changes in human A549 cells assessed as change in mitochondria at 30 uM incubated for 24 hrs by MitoTracker Red based inverted microscopic method; assay type: functional, cell-based
Vero [16] = experiment: Selectivity index, ratio of CC50 for cytotoxicity against African green monkey Vero cells to EC50 for cytoprotective activity in TcsL-induced cytotoxicity in African green monkey Vero cells; parameters: species or system Chlorocebus sabaeus
Vero [17] = experiment: Selectivity index, ratio of CC50 for cytotoxicity against African green monkey Vero cells to EC50 for cytoprotective activity in TcdB-induced cytotoxicity in African green monkey Vero cells; parameters: species or system Chlorocebus sabaeus
[18] = Selectivity index, ratio of CC50 for cytotoxicity against mouse L929 cells to EC50 for cytoprotective activity in Pseudomonas aeruginosa exotoxin-induced cytotoxicity in mouse L929 cells; assay type: toxicity, cell-based; conditions: read-out: Ratio CC50/EC50
[19] = Selectivity index, ratio of CC50 for cytotoxicity against human HeLa cells to ratio of EC50 for Antiviral activity against Zaire EBOV-mayinga strain expressing GFP infected in human HeLa cells; assay type: toxicity, cell-based; conditions: read-out: Ratio CC50/EC50
A549 [20] = experiment: Inhibition of diphtheria induced toxicity in human A549 cells assessed as protection factor at 15 uM incubated for 20 hrs in presence of bafilomycin A1 followed by replacement of [14c]-Leucine containing medium and measured after 4 hrs by liquid scintillation analysis relative to untreated control; assay type: functional; in short: as §1
A549 [21] = experiment: Cytotoxicity against human A549 cells assessed as reduction in cell viability at 15 uM incubated for 20 hrs in presence of bafilomycin A1; assay type: cell-based; conditions: a549, 20 h

## COc1ccc(Br)cc1CNC12CC3CC(C)(CC(C)(C3)C1)C2
[1]
  CC50 at 24 h: 120 µM
A549 [2]
  fold change (FC): 6.3
A549 [3]
  Activity: Non-Toxic
HUVEC
  Activity: Active
Vero [4]
  Activity: Active
PC-3
  Activity: Active
A-431
  Activity: Active
A549 [5]
  Activity: Active
A549 [6]
  Activity: Active
A549 [7]
  Activity: Active
Vero [8]
  inhibition: Active
Vero [9]
  EC50: 15.8 µM
L929
  EC50: 20.8 µM
Lyssavirus rabies
  inhibition: Active
Zaire ebolavirus [10]
  inhibition (INH): >50%
[11]
  CC50 at 20 h: 117 µM
Zaire ebolavirus [12]
  Ratio EC50: 6.6
A549 [13]
  Activity: inactive
A549 [14]
  Activity: inactive
A549 [15]
  Activity: inactive
Vero [16]
  Ratio CC50/EC50: 7.38
Vero [17]
  Ratio CC50/EC50: 6.34
[18]
  selectivity ratio: 4.35
[19]
  selectivity ratio: 120
A549 [20]
  fold change (FC): 300
A549 [21]
  Activity: Non-Toxic

— ChEMBL document CHEMBL4304791, “DABMA: A Derivative of ABMA with Improved Broad-Spectrum Inhibitory Activity of Toxins and Viruses” (ACS Med Chem Lett, 2019)
